From ChEMBL document CHEMBL1142433, “Synthesis and pharmacological characterization at glutamate receptors of the four enantiopure isomers of tricholomic acid” (J Med Chem, 2008)
pEC50, pIC50, pKi: −log10 of the molar value.

Tests used:
[1] = Displacement of [3H]AMPA from AMPA receptor in rat cortical membrane; type: cell membranes
Procedure, shortened: (§1)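 Competition binding on rat cortical membranes prepared by the Ransom and Stec method, using [3H]AMPA (AMPA receptors) or [3H]KA (kainate receptors). IC50 in µM reported as mean [pIC50 ± SEM] of at least three individual experiments.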

[2] = Displacement of [3H]KA from kainate receptor in rat cortical membrane; type: cell membranes; procedure, shortened: as §1
[3] = molecular target: Glutamate NMDA receptor; experiment: Displacement of [3H]CGP-39653 from NMDA receptor in rat cortical membrane; type: cell membranes
Procedure, shortened: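 NMDA receptor binding on rat cortical membranes prepared by the Ransom and Stec method, with [3H]CGP39653 as radioligand. Ki in µM reported as mean [pKi ± SEM] of at least three individual experiments.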

[4] = molecular target: Glutamate receptor 1 (Rattus norvegicus, UniProt P19490); experiment: Activity at rat cloned iGluR1 expressed in human HEK293 cells by calcium imaging assay; type: cell-based
Procedure, shortened: (§2)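 Rat iGluR1–6 subtypes cloned and expressed in HEK cells: iGluR2, iGluR5 and iGluR6 as the Q forms; iGluR1–4 marked with subscript "i". Receptor activation was read by Fluo-4 calcium imaging.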

[5] = molecular target: Glutamate receptor 1 (Rattus norvegicus) (UniProt P19490); experiment: Activity at rat cloned iGluR1 expressed in human HEK293 cells by calcium imaging assay relative to L-glutamate; type: cell-based; set-up: concentration or dose not given beside the values; procedure, shortened: as §2
[6] = molecular target: Glutamate receptor 2 (Rattus norvegicus, UniProt P19491); experiment: Activity at rat cloned iGluR2 expressed in human HEK293 cells by calcium imaging assay; type: cell-based
[7] = molecular target: Glutamate receptor 2 (Rattus norvegicus) (UniProt P19491); experiment: Activity at rat cloned iGluR2 expressed in human HEK293 cells by calcium imaging assay relative to L-glutamate; type: cell-based; set-up: concentration or dose not given beside the values; procedure, shortened: as §2
[8] = molecular target: Glutamate receptor 3 (Rattus norvegicus, UniProt P19492); experiment: Activity at rat cloned iGluR3 expressed in human HEK293 cells by calcium imaging assay; type: cell-based; details: for pEC50: read-out: EC50; procedure, shortened: as §2
[9] = molecular target: Glutamate receptor 3 (Rattus norvegicus) (UniProt P19492); experiment: Activity at rat cloned iGluR3 expressed in human HEK293 cells by calcium imaging assay relative to L-glutamate; type: cell-based; set-up: concentration or dose not given beside the values; procedure, shortened: as §2
[10] = molecular target: Glutamate receptor 4 (Rattus norvegicus, UniProt P19493); experiment: Activity at rat cloned iGluR4 expressed in human HEK293 cells by calcium imaging assay; type: cell-based; procedure, shortened: as §2
[11] = molecular target: Glutamate receptor 4 (Rattus norvegicus) (UniProt P19493); experiment: Activity at rat cloned iGluR4 expressed in human HEK293 cells by calcium imaging assay relative to L-glutamate; type: cell-based; set-up: concentration or dose not given beside the values; procedure, shortened: as §2
[12] = molecular target: Glutamate receptor ionotropic, kainate 1 (Rattus norvegicus, UniProt P22756); experiment: Activity at rat cloned iGluR5 expressed in human HEK293 cells by calcium imaging assay; type: cell-based
[13] = molecular target: Glutamate receptor ionotropic, kainate 1 (Rattus norvegicus) (UniProt P22756); experiment: Activity at rat cloned iGluR5 expressed in human HEK293 cells by calcium imaging assay relative to L-glutamate; type: cell-based; set-up: concentration or dose not given beside the values; procedure, shortened: as §2
[14] = molecular target: Glutamate receptor ionotropic, kainate 2 (Rattus norvegicus, UniProt P42260); experiment: Activity at rat cloned iGluR6 expressed in human HEK293 cells by calcium imaging assay; type: cell-based; procedure, shortened: as §2
[15] = molecular target: Glutamate receptor ionotropic, kainate 2 (Rattus norvegicus) (UniProt P42260); experiment: Activity at rat cloned iGluR6 expressed in human HEK293 cells by calcium imaging assay relative to L-glutamate; type: cell-based; set-up: concentration or dose not given beside the values; procedure, shortened: as §2
[16] = molecular target: Metabotropic glutamate receptor 2 (Rattus norvegicus, UniProt P31421); experiment: Activity at rat cloned mGluR2 expressed in CHO cells assessed as effect on cAMP accumulation; type: functional, cell-based
Procedure, shortened: (§3)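 Second-messenger functional assay on rat mGluR1a (group I), mGluR2 (group II) and mGluR4 (group III) expressed in CHO cells. EC50 in µM with pEC50, reported as mean [pEC50 ± SEM] of at least three independent experiments.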

[17] = molecular target: Metabotropic glutamate receptor 1 (Rattus norvegicus, UniProt P23385); experiment: Activity at rat cloned mGluR1a expressed in CHO cells assessed as effect on cAMP accumulation; type: functional, cell-based; details: for pEC50: read-out: EC50; procedure, shortened: as §3
[18] = molecular target: Metabotropic glutamate receptor 4 (Rattus norvegicus, UniProt P31423); experiment: Activity at rat cloned mGluR4 expressed in CHO cells assessed as effect on cAMP accumulation; type: functional, cell-based; procedure, shortened: as §3

Sequence of Glutamate receptor ionotropic, kainate 1 (Rattus norvegicus) (P22756 whole entry): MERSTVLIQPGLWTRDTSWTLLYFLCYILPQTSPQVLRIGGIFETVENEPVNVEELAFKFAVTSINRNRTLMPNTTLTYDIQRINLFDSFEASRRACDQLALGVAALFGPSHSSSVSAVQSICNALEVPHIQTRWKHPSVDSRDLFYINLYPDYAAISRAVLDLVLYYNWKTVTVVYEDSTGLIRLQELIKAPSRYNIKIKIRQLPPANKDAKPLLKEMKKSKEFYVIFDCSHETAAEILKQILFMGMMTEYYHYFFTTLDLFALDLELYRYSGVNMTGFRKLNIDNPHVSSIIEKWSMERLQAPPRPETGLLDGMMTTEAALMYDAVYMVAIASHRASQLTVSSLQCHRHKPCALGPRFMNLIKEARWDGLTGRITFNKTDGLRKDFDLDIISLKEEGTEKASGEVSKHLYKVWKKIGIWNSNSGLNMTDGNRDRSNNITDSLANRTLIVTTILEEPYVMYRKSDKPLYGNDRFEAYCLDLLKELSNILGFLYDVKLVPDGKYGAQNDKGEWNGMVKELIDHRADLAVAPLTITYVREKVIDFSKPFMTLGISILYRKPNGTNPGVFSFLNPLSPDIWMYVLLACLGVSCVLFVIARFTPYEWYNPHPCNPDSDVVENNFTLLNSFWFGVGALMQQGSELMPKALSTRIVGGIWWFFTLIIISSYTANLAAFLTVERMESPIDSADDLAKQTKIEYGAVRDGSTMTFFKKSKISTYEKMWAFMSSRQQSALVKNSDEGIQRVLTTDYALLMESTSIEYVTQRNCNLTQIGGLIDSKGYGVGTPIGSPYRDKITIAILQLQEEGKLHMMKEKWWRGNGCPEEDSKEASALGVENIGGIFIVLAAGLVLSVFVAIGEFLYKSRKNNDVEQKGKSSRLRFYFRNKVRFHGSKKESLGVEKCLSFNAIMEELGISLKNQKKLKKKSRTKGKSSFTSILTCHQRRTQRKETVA
Sequence of Glutamate receptor ionotropic, kainate 1 (P22756 whole entry): as above
Sequence of Metabotropic glutamate receptor 2 (P31421 whole entry): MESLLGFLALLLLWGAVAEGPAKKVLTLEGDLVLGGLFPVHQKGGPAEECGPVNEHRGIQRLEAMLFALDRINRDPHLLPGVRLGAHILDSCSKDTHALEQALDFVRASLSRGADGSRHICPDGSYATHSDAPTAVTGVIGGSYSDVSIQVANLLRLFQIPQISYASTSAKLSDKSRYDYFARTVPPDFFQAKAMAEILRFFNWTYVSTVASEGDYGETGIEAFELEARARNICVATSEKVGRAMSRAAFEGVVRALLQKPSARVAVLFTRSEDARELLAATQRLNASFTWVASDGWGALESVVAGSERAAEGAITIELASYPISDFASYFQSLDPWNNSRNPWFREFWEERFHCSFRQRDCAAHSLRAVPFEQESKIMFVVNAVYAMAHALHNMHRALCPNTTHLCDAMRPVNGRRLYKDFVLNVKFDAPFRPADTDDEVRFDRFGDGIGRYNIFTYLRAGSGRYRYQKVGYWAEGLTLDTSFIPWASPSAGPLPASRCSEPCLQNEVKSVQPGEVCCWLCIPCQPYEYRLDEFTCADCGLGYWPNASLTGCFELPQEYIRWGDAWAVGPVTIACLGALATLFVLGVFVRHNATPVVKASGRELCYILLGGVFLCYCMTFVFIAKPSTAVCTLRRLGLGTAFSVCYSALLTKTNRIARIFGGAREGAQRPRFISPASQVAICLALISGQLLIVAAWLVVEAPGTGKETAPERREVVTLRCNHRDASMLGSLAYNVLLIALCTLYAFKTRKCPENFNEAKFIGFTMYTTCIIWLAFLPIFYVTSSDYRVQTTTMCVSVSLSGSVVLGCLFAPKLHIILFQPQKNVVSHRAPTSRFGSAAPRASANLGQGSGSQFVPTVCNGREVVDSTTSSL
Sequence of Glutamate receptor 4 (P19493 whole entry): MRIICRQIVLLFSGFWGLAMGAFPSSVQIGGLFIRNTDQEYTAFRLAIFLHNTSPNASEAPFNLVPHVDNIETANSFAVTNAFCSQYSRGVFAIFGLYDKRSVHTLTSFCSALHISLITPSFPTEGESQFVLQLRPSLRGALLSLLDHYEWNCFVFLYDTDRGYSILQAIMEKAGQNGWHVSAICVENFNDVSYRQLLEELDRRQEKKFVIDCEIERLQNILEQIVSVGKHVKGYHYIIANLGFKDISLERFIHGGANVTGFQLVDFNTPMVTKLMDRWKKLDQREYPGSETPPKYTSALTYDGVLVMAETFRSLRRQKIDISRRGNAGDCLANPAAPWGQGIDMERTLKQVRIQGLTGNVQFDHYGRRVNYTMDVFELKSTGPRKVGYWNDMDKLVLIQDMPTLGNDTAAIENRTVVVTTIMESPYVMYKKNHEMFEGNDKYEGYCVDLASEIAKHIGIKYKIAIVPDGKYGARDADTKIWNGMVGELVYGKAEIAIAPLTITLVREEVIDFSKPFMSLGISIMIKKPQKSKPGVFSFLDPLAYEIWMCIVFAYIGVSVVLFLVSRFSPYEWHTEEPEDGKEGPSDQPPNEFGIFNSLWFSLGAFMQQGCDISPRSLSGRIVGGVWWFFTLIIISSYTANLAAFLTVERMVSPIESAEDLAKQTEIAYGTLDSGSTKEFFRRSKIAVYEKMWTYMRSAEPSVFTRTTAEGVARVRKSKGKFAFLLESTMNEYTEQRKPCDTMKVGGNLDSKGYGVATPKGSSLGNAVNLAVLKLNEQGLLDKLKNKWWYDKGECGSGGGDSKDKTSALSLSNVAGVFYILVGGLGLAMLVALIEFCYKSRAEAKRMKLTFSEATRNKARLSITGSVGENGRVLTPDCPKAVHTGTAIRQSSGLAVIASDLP
Sequence of Glutamate receptor 4 (Rattus norvegicus) (P19493 whole entry): as above
Sequence of Glutamate receptor 3 (P19492 whole entry): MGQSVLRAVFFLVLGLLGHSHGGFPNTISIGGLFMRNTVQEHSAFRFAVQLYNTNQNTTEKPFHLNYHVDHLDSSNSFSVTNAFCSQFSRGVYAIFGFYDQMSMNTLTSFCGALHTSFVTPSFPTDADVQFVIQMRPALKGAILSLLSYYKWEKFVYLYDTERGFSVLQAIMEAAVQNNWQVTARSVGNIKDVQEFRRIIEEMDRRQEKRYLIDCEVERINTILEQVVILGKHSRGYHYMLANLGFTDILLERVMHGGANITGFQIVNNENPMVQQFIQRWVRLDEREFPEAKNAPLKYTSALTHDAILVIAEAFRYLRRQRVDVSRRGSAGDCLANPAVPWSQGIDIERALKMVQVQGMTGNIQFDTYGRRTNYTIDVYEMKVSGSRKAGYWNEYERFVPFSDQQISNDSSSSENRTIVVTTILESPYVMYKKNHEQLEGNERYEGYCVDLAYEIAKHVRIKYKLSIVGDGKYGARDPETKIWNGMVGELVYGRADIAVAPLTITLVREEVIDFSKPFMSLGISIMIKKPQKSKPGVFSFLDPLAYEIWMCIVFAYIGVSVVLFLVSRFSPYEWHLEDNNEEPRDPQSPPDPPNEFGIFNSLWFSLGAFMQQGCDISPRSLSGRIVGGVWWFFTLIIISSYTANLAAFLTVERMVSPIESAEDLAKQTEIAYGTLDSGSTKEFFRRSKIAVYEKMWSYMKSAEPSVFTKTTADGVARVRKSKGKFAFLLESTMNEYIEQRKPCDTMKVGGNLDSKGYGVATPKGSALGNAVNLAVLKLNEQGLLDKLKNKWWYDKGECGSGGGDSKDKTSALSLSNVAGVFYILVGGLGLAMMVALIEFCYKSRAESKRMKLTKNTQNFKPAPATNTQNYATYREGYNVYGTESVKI
Sequence of Glutamate receptor 3 (Rattus norvegicus) (P19492 whole entry): as above
Sequence of Metabotropic glutamate receptor 1 (P23385 whole entry): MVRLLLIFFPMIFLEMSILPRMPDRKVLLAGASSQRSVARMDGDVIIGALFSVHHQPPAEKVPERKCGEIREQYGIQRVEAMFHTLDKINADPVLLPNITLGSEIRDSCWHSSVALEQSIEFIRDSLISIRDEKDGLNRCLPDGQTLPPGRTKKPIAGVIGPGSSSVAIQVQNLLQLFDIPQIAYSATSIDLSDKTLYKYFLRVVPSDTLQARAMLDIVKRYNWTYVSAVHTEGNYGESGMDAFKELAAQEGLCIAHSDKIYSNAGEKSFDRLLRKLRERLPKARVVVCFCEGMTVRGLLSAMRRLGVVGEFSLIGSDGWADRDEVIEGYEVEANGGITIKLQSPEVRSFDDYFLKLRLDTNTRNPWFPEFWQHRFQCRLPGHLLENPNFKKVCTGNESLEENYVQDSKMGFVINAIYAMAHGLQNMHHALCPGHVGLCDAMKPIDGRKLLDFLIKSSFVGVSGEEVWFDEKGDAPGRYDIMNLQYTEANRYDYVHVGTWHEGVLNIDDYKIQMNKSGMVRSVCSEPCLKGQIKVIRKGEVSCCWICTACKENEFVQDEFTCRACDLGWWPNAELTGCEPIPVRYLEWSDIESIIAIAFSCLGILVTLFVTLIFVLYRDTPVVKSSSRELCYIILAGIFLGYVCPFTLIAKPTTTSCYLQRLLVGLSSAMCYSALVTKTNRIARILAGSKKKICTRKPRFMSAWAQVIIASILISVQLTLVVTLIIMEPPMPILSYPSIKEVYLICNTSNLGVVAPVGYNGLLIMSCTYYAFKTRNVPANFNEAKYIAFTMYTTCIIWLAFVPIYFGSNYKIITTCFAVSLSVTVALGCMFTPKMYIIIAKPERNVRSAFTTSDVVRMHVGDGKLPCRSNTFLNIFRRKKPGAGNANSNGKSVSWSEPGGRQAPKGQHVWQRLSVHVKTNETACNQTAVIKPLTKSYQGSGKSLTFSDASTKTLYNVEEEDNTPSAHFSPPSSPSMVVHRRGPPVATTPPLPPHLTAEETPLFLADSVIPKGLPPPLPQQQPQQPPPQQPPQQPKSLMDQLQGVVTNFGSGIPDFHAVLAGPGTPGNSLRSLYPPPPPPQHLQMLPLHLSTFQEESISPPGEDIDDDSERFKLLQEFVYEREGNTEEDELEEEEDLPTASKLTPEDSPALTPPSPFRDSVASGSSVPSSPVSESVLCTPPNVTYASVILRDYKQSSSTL

Row | SMILES | pIC50 [1] | Log IC50 [1] | pIC50 [2] | Log IC50 [2] | pKi [3] | pEC50 [4] | Activity [5] [%] | pEC50 [6] | Activity [7] [%] | pEC50 [8] | Activity [9] [%] | pEC50 [10] | Activity [11] [%] | pEC50 [12] | Activity [13] [%] | pEC50 [14] | Activity [15] [%] | pEC50 [16] | pEC50 [17] | pEC50 [18] | other results
1 | N[C@@H](C(=O)O)[C@@H]1CC(O)=NO1 | 4.92 | -4.92 | 4.96 | -4.95 | 4.12 | < 3.00 | 13 | < 3.00 | 14 | < 3.00 | 10 | < 3.00 | 7 | < 3.00 | 8 | < 3.00 | 15 | < 3.00 | < 3.00 | < 3.00 | –
2 | NC(C(=O)O)C1CC(O)=NO1 (racemic; form 2) [TRICHOLOMIC ACID] | 4.72 | -4.73 | 5.22 | -5.22 | – | – | – | – | – | – | – | – | – | – | – | – | – | 4.00 | 3.96 | – | pIC50 [3]: 4.14; EC50 ([17]; read-out: Log EC50 (converted)): 79.4 µM
3 | N[C@H](C(=O)O)[C@H]1CC(O)=NO1 | < 4.00 | – | 4.44 | -4.45 | 4.02 | < 3.00 | 35 | < 3.00 | 20 | < 3.00 | 23 | < 3.00 | 90 | < 3.00 | 12 | < 3.00 | 11 | 4.08 | 4.09 | < 3.00 | Log Ki [3]: -4.03
4 | N[C@H](C(=O)O)c1cc(O)no1 [IBOTENIC ACID] | < 4.00 | – | 4.66 | -4.66 | – | – | 6 | – | 2 | – | 1 | – | 32 | – | 8 | – | 96 | – | – | – | –
5 | NC(C(=O)O)C1CC(O)=NO1 (racemic; form 1) [TRICHOLOMIC ACID] | 5.96 | -5.86 | 6.12 | -6.14 | – | – | – | – | – | – | – | – | – | – | – | – | – | < 3.00 | 3.10 | < 3.00 | pIC50 [3]: 5.82
6 | N[C@@H](C(=O)O)[C@H]1CC(O)=NO1 | < 4.00 | – | < 4.00 | – | 6.17 | < 3.00 | 15 | < 3.00 | 13 | < 3.00 | 10 | < 3.00 | 9 | < 3.00 | 10 | < 3.00 | 11 | < 3.00 | < 3.00 | < 3.00 | Log Ki [3]: -6.19
7 | N[C@H](C(=O)O)c1cc(=O)[nH]o1 [IBOTENIC ACID] | – | – | – | – | – | < 3.00 | – | < 3.00 | – | < 3.00 | – | < 3.00 | – | < 3.00 | – | < 3.00 | – | – | 4.37 | < 3.00 | –
8 | N[C@H](C(=O)O)[C@@H]1CC(O)=NO1 | 6.02 | -6.02 | 6.54 | -6.55 | 4.39 | 3.92 | 90 | 3.32 | 74 | 3.77 | 88 | 4.52 | 91 | 3.55 | 91 | 4.09 | 91 | < 3.00 | 3.21 | < 3.00 | EC50 ([8]; read-out: Log EC50 (converted)): 155 µM
